# Calls of active or inactive are those of the source. No cut-off for these calls is given here.
# Tests used:
# [1] = biological target: T1, 2-amino-4-hydroxy-6-hydroxymethyldihydropteridine pyrophosphokinase (Escherichia coli (strain K12)) (UniProt P26281); experiment: Inhibition of GST-tagged Escherichia coli HPPK expressed in Escherichia coli using 6-hydroxymethyl-7,8-dihydropterin hydrochloride as substrate at 250 uM after 20 mins by luminescence assay
# T1 sequence (whole entry): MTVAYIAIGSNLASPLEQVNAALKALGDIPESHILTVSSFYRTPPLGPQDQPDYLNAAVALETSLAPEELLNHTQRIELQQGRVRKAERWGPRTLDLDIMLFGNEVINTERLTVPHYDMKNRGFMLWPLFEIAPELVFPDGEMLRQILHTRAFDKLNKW
# In short: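 GST tag cleaved from E. coli HPPK; 5 ng enzyme used. Reaction contained 0.75 µM dihydropterin substrate, 0.75 µM ATP, 100 mM Tris-HCl pH 8.5, 10 mM MgCl2, 10 mM BME, 0.01% Tween 20, 0.01% BSA and 5% DMSO. Compound present at 250 µM. Ran 20 min at 23 °C. Unconsumed ATP read by Kinase-Glo luminescence and reported as % inhibition.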
# [2] = biological target: T2, 2-amino-4-hydroxy-6-hydroxymethyldihydropteridine pyrophosphokinase (Escherichia coli (strain K12), UniProt P26281); experiment: Binding affinity to GST-tagged Escherichia coli HPPK expressed in Escherichia coli by SPR assay based alternative equilibrium affinity method in presence of AMP-CPP
# T2 sequence (P26281 whole entry): T1 sequence (whole entry)
# In short: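 E. coli HPPK expressed as a GST fusion, with the tag removed by thrombin. Minimally biotinylated and captured on a neutravidin chip. SPR run at 20 °C in 20 mM Tris pH 8.5, 100 mM NaCl, 10 mM MgCl2, 1 mM TCEP, 10% glycerol, 5% DMSO, with 2 µM AMPCPP. Compounds injected as a 3-fold series from 100 µM at 80 µL/min. Data double-referenced and fitted to a 1:1 model.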
# [3] = biological target: T2, 2-amino-4-hydroxy-6-hydroxymethyldihydropteridine pyrophosphokinase; experiment: Inhibition of GST-tagged Escherichia coli HPPK expressed in Escherichia coli using 6-hydroxymethyl-7,8-dihydropterin hydrochloride as substrate after 20 mins by luminescence assay
# In short: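 GST tag cleaved from E. coli HPPK; 5 ng enzyme used. Reaction contained 0.75 µM dihydropterin substrate, 0.75 µM ATP, 100 mM Tris-HCl pH 8.5, 10 mM MgCl2, 10 mM BME, 0.01% Tween 20, 0.01% BSA and 5% DMSO. Ran 20 min at 23 °C. Remaining ATP read by Kinase-Glo luminescence.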
# [4] = biological target: T1, 2-amino-4-hydroxy-6-hydroxymethyldihydropteridine pyrophosphokinase (Escherichia coli (strain K12)); experiment: Binding affinity to GST-tagged Escherichia coli HPPK expressed in Escherichia coli by ITC method
# [5] = biological target: T1, 2-amino-4-hydroxy-6-hydroxymethyldihydropteridine pyrophosphokinase (Escherichia coli (strain K12)); experiment: Binding affinity to GST-tagged Escherichia coli HPPK expressed in Escherichia coli by SPR assay in absence of AMP-CPP
# In short: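 Thrombin-cleaved EcHPPK (GST removed), minimally biotinylated and captured (~3000–3700 RU) on a neutravidin chip. SPR at 20 °C, no AMPCPP, in 20 mM Tris pH 8.5, 100 mM NaCl, 10 mM MgCl2, 1 mM TCEP, 0.005% Tween20, 10% glycerol, 5% DMSO. Compounds run as 3-fold dilution series. Data double-referenced, solvent-corrected, fitted to a 1:1 model for K_D.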
Activity [4],Compound,inhibition [1],Kd [2],IC50 [3],Activity [5]
,Nc1nc2[nH]cnc2c(=S)[nH]1,51%,,,
,Cc1ccc(C(=O)C(C)Sc2nc3nc(N)[nH]c(=O)c3[nH]2)cc1 (centres undefined),13%,,,
,Cc1nc2c(=O)[nH]c(N)nc2[nH]1,,18 µM,,
,Nc1nc2nc(SCC(=O)c3ccc(F)cc3)[nH]c2c(=O)[nH]1,73%,11.2 µM,79 µM,
,Nc1nc(O)nc2nc[nH]c12 [ISOGUANINE],,7.5 µM,,
Active,NC1N=C(O)c2nc(CO)cnc2N1 (centres undefined),,,,
,Nc1nc2nc(SCC(=O)c3ccc(OCCN4CCOCC4)cc3)[nH]c2c(=O)[nH]1,5%,,,
,Cc1ccccc1C(=O)CSc1nc2nc(N)[nH]c(=O)c2[nH]1,48%,18.9 µM,243 µM,
,Cc1ccc(C(=O)CSc2nc3nc(N)[nH]c(=O)c3[nH]2)cc1,80%,6.7 µM,64 µM,
,Nc1nc2nc(SC(=O)c3ccc(F)cc3)[nH]c2c(=O)[nH]1,16%,,,
,COc1ccccc1C(=O)CSc1nc2nc(N)[nH]c(=O)c2[nH]1,12%,,,
,Nc1nc2[nH]c(S)nc2c(=O)[nH]1,18%,> 100 µM,,
,Nc1nc(O)c2nc(SCC(=O)N3CCOCC3)[nH]c2n1,6%,,,
,Nc1nc2nc[nH]c2c(=O)[nH]1 [GUANINE],,38 µM,,
,Cc1cccc(C(=O)CSc2nc3nc(N)[nH]c(=O)c3[nH]2)c1,77%,5.9 µM,51 µM,
,N#Cc1ccc(CSc2nc3nc(N)[nH]c(=O)c3[nH]2)cc1,53%,29 µM,254 µM,inactive
,CC(Sc1nc2nc(N)[nH]c(=O)c2[nH]1)C(=O)c1ccccc1 (centres undefined),10%,,,
,Nc1nc2nc(SCC(=O)c3ccc(O)cc3)[nH]c2c(=O)[nH]1,77%,5.8 µM,82 µM,
,Nc1nc2nc(SCC(=O)c3ccccc3)[nH]c2c(=O)[nH]1,75%,9.7 µM,139 µM,inactive
,Nc1nc2nc(SCCN3CCOCC3)[nH]c2c(=O)[nH]1,7%,,,
,Nc1nc2[nH]cnc2c(=O)[nH]1,48%,,,
,N#Cc1ccc(C(=O)CSc2nc3nc(N)[nH]c(=O)c3[nH]2)cc1,68%,39 µM,88 µM,
,COc1ccc(C(=O)CSc2nc3nc(N)[nH]c(=O)c3[nH]2)cc1,74%,14.5 µM,44 µM,

# — ChEMBL document CHEMBL3232813, “The identification, analysis and structure-based development of novel inhibitors of 6-hydroxymethyl-7,8-dihydropterin pyrophosphokinase” (Bioorg Med Chem, 2014)
